A word on the IC50: it is the concentration needed to halve the response being measured. Usually Ki stands for a measure of affinity in units of concentration, obtained from inhibition or displacement.

Assay [1] addresses T1, Dopamine beta-hydroxylase (Bos taurus, UniProt P15101).
T1 sequence (P15101 whole entry): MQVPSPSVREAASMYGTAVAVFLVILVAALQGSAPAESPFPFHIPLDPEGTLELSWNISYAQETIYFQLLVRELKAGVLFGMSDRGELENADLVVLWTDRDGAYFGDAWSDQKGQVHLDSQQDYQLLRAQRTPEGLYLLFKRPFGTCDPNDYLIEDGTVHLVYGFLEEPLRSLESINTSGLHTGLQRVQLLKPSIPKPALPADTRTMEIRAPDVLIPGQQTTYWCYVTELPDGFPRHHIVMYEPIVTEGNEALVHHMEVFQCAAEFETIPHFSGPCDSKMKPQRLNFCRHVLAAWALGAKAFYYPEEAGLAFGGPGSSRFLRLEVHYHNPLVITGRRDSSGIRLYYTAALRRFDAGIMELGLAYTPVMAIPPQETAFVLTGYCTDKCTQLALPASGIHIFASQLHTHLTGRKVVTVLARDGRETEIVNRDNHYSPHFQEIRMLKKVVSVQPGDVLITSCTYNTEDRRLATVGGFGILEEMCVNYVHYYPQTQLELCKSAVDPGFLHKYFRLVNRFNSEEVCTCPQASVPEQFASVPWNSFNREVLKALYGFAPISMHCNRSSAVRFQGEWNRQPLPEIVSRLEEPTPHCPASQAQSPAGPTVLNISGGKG
As to the kind of experiment: Inhibitory activity against bovine adrenal dopamine beta-hydroxylase (DBH). The method, boiled down: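 Commercial bovine DBH, assayed by oxygen consumption on an oxygen electrode at 25.0 °C. Mixture contained 2 mM ascorbic acid, 10 mM sodium fumarate, catalase and 10 mM tyramine in 0.1 M sodium acetate pH 5.0. Rates corrected for nonenzymatic ascorbate oxidation. IC50 from duplicates in at least three separate experiments, mean ± SD.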

The nature of assay [2]: DBH (dopamine beta-hydroxylase) activity expressed as Ki value determined by degree to which compound inhibited conversion of tyramine to octopamine. The method, boiled down: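 Bovine adrenal medulla DBH, purified in-house (sp act. 44 µmol/min/mg). Incubated at 37 °C, atmospheric pressure, in 0.2 M acetate pH 5.5 with 10 mM ascorbate, 20 mM fumarate, […] and 1300 units catalase. Octopamine formed from tyramine measured by reverse-phase HPLC with fluorescence detection (ex 275, em 315 nm). Six inhibitor and four substrate concentrations tested, DMSO ≤3% final, duplicates; Ki from Dixon analysis.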

Assay [3] deals with Rattus norvegicus. As to the kind of experiment: Mean arterial blood pressure was determined in SHR (spontaneous hypertensive rat) with control at a peroral dose of 50 mg/kg. The class given is functional. Particulars: route oral. The method, boiled down:
(§1)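 Conscious SHR with a carotid catheter externalized at the nape, allowed about 48 h to recover from surgery. Dosed po at 09:00 with vehicle (50% PEG 400) or compound suspension, with treatments reversed the next day in a cross-over design. Mean arterial pressure recorded as 5 min averages and compared with vehicle by paired t test (mean ± SEM, p<0.05).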

The test system of assay [4] is Rattus norvegicus. As to the kind of experiment: Duration of activity of compound in SHR (spontaneous hypertensive rat) at the dose of 25 mg/kg (po). The class given is functional. In outline: as §1
Assay [5] concerns Rattus norvegicus. Nature of the assay: Duration of activity of compound in SHR (spontaneous hypertensive rat) at the dose of 100 mg/kg (po). The class given is functional. In outline: as §1
In assay [6] the test system is Rattus norvegicus. Nature of the assay: Mean arterial blood pressure was determined in SHR (spontaneous hypertensive rat) with administration at the dose of 100 mg/kg (po). The format is functional. In outline: as §1
Assay [7] relates to Rattus norvegicus. As to the kind of experiment: Mean arterial blood pressure was determined in SHR (spontaneous hypertensive rat) with control at a peroral dose of 25 mg/kg. The class given is functional. Conditions: route oral. In outline:
as §1

In assay [8] the test system is Rattus norvegicus. Nature of the assay: Mean arterial blood pressure was determined in SHR (spontaneous hypertensive rat) with control at a peroral dose of 100 mg/kg. The format is functional. Conditions: route oral. In outline:
as §1

Assay [9] is described as follows: Antihypertensive activity as ability to increase tissue DA/NE ratio of mesenteric artery 6 hr after oral administration in fasted SHR (spontaneous hypertensive rat) at the dose of 25 mg/kg (po). The class given is functional. In outline:
(§2)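 Male fasted SHR given compound orally as a suspension in 50% PEG 400 (0.4 mL/100 g), or vehicle alone. Killed 6 h after dosing. Mesenteric artery homogenized in 0.2 M HClO4 with DTT, EGTA and DHBA internal standard. Catecholamines adsorbed on alumina, eluted with 0.1 M H3PO4, and DA and NE quantified by reverse-phase HPLC. Ratio reported as mean ± SD and compared with vehicle by 2-tailed t test.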

Assay [10] is described as follows: Antihypertensive activity determined as ability to increase tissue DA/NE ratio of mesenteric artery 6 hr after oral administration in fasted SHR (spontaneous hypertensive rat). The format is functional. The method, boiled down:
as §2

A short description of assay [11]: Antihypertensive activity was determined by its ability to increase DA/NE ratio of mesenteric artery 6 hr after oral administration in fasted SHR at the dose of 50 mg/kg (po). The format is functional. In outline: as §2
Assay [12] relates to Rattus norvegicus. Nature of the assay: Mean arterial blood pressure was determined in SHR (spontaneous hypertensive rat) with administration at peroral dose of 50 mg/kg. The class given is functional. Particulars: route oral. In outline:
as §1

Assay [13] relates to Rattus norvegicus. As to the kind of experiment: Duration of activity of compound in SHR (spontaneous hypertensive rat) at the dose of 50 mg/kg (po). The class given is functional. The method, boiled down: as §1
Assay [14] in a line: Antihypertensive activity was determined by its ability to increase DA/NE ratio of mesenteric artery 6 hr after oral administration in fasted SHR (spontaneous hypertensive rat) at the dose of 100 mg/kg (po). The format is functional. In outline:
as §2

The subject of assay [15] is Rattus norvegicus. Nature of the assay: Mean arterial blood pressure was determined in SHR (spontaneous hypertensive rat) with administration at peroral dose of 25 mg/kg. The format is functional. Particulars: route oral. In outline: as §1

For the compound `Sc1nccn1CCCc1cccs1`, the IC50 in assay [1] was 1900 nM. Also, the Ki in assay [2] was found to be 480 nM.

For the compound `Fc1ccc(Cn2ccnc2S)s1`, in assay [1], half-maximal inhibition (IC50) required 4600 nM.

In the case of `Sc1nccn1Cc1ccsc1`, in assay [1], the half-inhibitory concentration (IC50) came to 5300 nM.

As for `Cc1ccc(CCn2ccnc2S)s1`, in assay [1], half-maximal inhibition (IC50) required 491 nM. The affinity in [2], expressed as Ki, was 160 nM.

In assay [1], `S=c1[nH]ccn1Cc1ccco1` yielded an IC50 of 6300 nM.

Regarding `Sc1nccn1CCc1ccsc1`, the IC50 in assay [1] amounted to 130 nM. Further, the Ki in [2] is 25 nM.

As to `Sc1nccn1Cc1cccs1`, in [1], half-maximal inhibition (IC50) was put at 4800 nM. This compound also displayed a Ki in assay [2] of 740 nM.

`Sc1nccn1CCc1cccs1`: the “Mean arterial blood pressure” value in the assay on Rattus norvegicus [3] was 172 mmHg; in the assay with Rattus norvegicus [6], 126 mmHg; in the assay with Rattus norvegicus [7] it was 148 mmHg; with Rattus norvegicus [8], 170 mmHg; in the assay on Rattus norvegicus [12], 137 mmHg; in the assay on Rattus norvegicus [15] it was 137 mmHg. Also, the Duration with Rattus norvegicus [4] was less than 1 h; in the assay on Rattus norvegicus [5], 20 h; with Rattus norvegicus [13] it was 8 h. The compound further yielded a half-maximal inhibitory concentration (IC50) in assay [1] of 114 nM. Further, the DA/NE ratio in assay [9] is 0.214; in assay [10], 0.072; in assay [11], 0.269; in assay [14] it was 0.333. The inhibition constant Ki in [2] was found to be 25.5 nM.

Regarding `Sc1nccn1CCCCc1cccs1`, the IC50 in [1] turned out to be 3600 nM. Moreover, the inhibitory constant (Ki) in [2] amounted to 1400 nM.

Turning to `Sc1nccn1Cc1ccc(Cl)s1`, the concentration for half-maximal inhibition (IC50) in assay [1] was 1000 nM.

In assay [1], `Fc1cc(F)cc(Cn2cc[nH]c2=S)c1` yielded an IC50 of 210 nM. In assay [2], the inhibitory constant (Ki) worked out at 60 nM.

Source of the values: ChEMBL document CHEMBL1125106, “1-(Thienylalkyl)imidazole-2(3H)-thiones as potent competitive inhibitors of dopamine beta-hydroxylase” (J Med Chem, 1990).
